Measurements taken from the M2OR odorant receptor database.

Legend:
Details in all cases: stereoisomer not certain
OR4P4 (Homo sapiens) = OR4P4 (Homo sapiens) (UniProt Q8NGL7)
Summary of the method: (§1)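 Whether a receptor–molecule pair is responsive (active) rests on the original authors' judgment that its measured signal was statistically different from baseline. Pairs without that judgment are non-responsive (inactive). Sources used varied assay methods, commonly transient luciferase assays in mammalian cell lines.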

OR4Q2 (Homo sapiens) = OR4Q2 (Homo sapiens) (UniProt P0C623)
Summary of the method: as §1

OR4Q3 (Homo sapiens) = target: T1, OR4Q3 (Homo sapiens) (UniProt Q8NH05)
T1 sequence (whole entry): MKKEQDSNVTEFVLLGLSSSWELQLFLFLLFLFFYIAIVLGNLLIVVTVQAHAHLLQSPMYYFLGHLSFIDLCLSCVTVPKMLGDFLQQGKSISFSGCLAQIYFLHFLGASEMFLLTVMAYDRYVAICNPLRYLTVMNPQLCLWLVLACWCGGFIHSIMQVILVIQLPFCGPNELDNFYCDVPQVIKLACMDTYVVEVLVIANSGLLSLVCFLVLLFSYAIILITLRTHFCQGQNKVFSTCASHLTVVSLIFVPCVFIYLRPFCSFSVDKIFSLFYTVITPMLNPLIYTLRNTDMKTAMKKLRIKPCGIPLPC
Summary of the method: as §1

OR4S1 (Homo sapiens) = OR4S1 (Homo sapiens) (UniProt Q8NGB4)
Summary of the method: as §1

OR4S2 (Homo sapiens) = OR4S2 (Homo sapiens) (UniProt Q8NH73)
Summary of the method: as §1

OR4X1 (Homo sapiens) = OR4X1 (Homo sapiens) (UniProt Q8NH49)
Summary of the method: as §1

OR4X2 (Homo sapiens) = OR4X2 (Homo sapiens) (UniProt Q8NGF9)
Summary of the method: as §1

OR51A2 (Homo sapiens) = OR51A2 (Homo sapiens) (UniProt Q8NGJ7)
Summary of the method: as §1

OR4Q3 = system: OR4Q3
Summary of the method: as §1

OR4Q3 T135A = system: OR4Q3 T135A
Summary of the method: as §1

Measured: odorant receptor agonist call;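 also: active if original authors judged signal statistically different from baseline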

OR51A2 (Homo sapiens), sequence (Q8NGJ7 whole entry): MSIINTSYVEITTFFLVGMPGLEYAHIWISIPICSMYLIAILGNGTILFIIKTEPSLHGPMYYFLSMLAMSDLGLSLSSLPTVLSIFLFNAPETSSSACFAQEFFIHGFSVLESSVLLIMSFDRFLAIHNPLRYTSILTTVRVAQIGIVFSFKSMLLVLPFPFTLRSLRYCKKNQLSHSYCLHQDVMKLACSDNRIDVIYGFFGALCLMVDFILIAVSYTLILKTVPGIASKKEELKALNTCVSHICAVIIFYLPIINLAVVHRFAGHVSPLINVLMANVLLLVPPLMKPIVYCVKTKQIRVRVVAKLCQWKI
OR4X2 (Homo sapiens), sequence (Q8NGF9 whole entry): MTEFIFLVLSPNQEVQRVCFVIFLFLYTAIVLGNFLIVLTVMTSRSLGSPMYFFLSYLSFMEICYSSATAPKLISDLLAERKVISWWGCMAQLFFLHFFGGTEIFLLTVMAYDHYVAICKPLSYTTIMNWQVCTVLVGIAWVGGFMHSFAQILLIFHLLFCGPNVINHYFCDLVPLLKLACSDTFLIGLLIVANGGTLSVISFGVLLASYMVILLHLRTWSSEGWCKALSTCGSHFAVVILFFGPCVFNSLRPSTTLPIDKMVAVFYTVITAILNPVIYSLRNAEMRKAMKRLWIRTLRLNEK
OR4X1 (Homo sapiens), sequence (Q8NH49 whole entry): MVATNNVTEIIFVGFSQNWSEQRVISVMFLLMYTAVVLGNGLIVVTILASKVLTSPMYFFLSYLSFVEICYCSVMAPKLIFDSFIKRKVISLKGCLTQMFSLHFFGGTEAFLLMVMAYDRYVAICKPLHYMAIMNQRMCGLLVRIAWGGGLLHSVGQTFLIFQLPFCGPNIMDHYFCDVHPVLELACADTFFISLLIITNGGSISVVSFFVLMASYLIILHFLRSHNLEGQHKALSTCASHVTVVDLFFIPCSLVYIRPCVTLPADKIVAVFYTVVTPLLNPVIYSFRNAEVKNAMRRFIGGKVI
OR4S2 (Homo sapiens), sequence (Q8NH73 whole entry): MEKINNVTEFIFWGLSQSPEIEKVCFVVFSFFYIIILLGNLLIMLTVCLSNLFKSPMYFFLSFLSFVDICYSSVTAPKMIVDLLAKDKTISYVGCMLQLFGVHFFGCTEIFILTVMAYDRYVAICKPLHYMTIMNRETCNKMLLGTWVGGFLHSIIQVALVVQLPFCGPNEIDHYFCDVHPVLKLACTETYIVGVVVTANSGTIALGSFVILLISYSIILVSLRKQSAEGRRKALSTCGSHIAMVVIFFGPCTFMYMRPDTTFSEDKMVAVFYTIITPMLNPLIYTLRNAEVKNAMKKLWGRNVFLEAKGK
OR4P4 (Homo sapiens), sequence (Q8NGL7 whole entry): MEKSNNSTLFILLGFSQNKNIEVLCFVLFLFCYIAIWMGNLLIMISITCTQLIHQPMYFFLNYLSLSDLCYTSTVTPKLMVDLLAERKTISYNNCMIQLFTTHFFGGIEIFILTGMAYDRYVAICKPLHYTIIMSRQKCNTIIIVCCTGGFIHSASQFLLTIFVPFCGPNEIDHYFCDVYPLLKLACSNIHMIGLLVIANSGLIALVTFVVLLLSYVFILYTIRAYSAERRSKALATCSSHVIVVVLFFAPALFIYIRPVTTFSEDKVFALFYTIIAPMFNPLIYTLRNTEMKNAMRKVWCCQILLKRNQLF
OR4S1 (Homo sapiens), sequence (Q8NGB4 whole entry): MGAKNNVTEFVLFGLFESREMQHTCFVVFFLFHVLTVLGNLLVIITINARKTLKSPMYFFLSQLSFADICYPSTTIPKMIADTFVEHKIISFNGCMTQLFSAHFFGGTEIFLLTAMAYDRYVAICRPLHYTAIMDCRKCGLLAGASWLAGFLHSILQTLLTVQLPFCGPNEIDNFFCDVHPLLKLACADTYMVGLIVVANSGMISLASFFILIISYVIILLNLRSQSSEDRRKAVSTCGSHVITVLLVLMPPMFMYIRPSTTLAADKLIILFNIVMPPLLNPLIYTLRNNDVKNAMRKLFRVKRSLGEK
OR4Q3 T135A, sequence (as listed by the source, stated change not applied): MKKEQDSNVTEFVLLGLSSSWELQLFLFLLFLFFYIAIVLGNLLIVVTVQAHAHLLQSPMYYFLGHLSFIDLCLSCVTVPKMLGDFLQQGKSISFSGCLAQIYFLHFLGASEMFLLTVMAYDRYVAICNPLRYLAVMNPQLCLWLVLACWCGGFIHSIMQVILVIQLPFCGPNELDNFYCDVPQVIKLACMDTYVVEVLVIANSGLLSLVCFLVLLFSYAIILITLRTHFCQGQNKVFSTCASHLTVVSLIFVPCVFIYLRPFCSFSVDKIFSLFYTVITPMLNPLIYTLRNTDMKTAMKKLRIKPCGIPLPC
OR4Q2 (Homo sapiens), sequence (P0C623 as listed by the source): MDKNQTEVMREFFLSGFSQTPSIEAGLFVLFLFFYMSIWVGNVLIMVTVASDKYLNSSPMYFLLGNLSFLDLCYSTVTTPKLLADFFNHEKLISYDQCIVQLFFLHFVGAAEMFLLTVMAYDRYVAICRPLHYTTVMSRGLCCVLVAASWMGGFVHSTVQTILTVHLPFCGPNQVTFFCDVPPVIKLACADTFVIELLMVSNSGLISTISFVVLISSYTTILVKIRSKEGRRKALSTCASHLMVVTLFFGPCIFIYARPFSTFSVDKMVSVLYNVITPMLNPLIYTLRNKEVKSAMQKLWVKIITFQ
OR4Q3, sequence (as listed by the source): as the sequence (as listed by the source, stated change not applied) above, with A135T, F238L counted along it

Cc1c([N+](=O)[O-])c(C)c([N+](=O)[O-])c(C(C)(C)C)c1[N+](=O)[O-]
not listed: OR4Q3 | OR4Q3 T135A
inactive: all other assays above

CCCCOC(=O)c1ccccc1N
active: OR4Q3 (Homo sapiens)
inactive: OR4Q3

C=CCOC(=O)Cc1ccccc1
not listed: OR4Q2 (Homo sapiens) | OR4Q3
inactive: all other assays above
